{"source": "ChEMBL document CHEMBL1149331", "about": "“Design, synthesis, and structure-activity relationships of haloenol lactones: site-directed and isozyme-selective glutathione S-transferase inhibitors” (J Med Chem, 2004)", "key": {"[1]": {"target": "T1, Glutathione S-transferase P (Homo sapiens, UniProt P09211)", "assay": "Inactivation of recombinant human Glutathione S-transferase P", "method_in_brief": "(§1)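 Recombinant human GSTP1-1 (E. coli-expressed, glutathione-agarose purified), 0.1 mg/mL, preincubated with haloenol lactone (0.17 mM, added in ethanol; vehicle control) in phosphate buffer pH 7.4 at 30 °C. Aliquots taken at 0, 2, 5, 12 min. Residual activity read by Habig assay: 1.0 mM GSH + 1.0 mM CDNB, 0.1 M phosphate pH 6.5, A340, corrected for nonenzymatic rate; kobs from time course.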"}, "[2]": {"target": "T1, Glutathione S-transferase P", "assay": "(§2) Inhibitory activity for human Glutathione S-transferase P was determined", "method_in_brief": "as §1"}, "[3]": {"target": "T1, Glutathione S-transferase P", "assay": "as §2", "method_in_brief": "as §1", "remark": "listed apart in the source"}, "[4]": {"target": "T1, Glutathione S-transferase P", "assay": "(§3) Inhibitory activity for human glutathione S-transferase-pi isozyme was determined", "method_in_brief": "as §1"}, "[5]": {"target": "T1, Glutathione S-transferase P", "assay": "as §3", "method_in_brief": "as §1", "remark": "listed apart in the source"}}, "note": "Activity calls are given as the source filed them. The calls are words filed in the database; no cut-off is given here.", "data": [{"smiles": "O=C1O/C(=C/Br)CC1CCCc1ccccc1", "note": "(stereo not given)", "values": [{"measurement": "K obs", "setting": "[1]", "result": 0.0439}]}, {"smiles": "O=C1O/C(=C/Br)CC1C/C=C/c1ccccc1", "note": "(stereo not given)", "values": [{"measurement": "K obs", "setting": "[1]", "result": 0.0604}, {"measurement": "Ki", "setting": "[2]", "result": 6.1, "unit": "µM"}, {"measurement": "Kina", "setting": "[3]", "result": 0.025, "unit": "min⁻¹"}]}, {"smiles": "COc1ccc(/C=C/CC2C/C(=C\\Br)OC2=O)cc1", "note": "(stereo not given)", "values": [{"measurement": "K obs", "setting": "[1]", "result": "inactive"}]}, {"smiles": "CCCCCCCCCC1C/C(=C\\Br)OC1=O", "note": "(stereo not given)", "values": [{"measurement": "K obs", "setting": "[1]", "result": 0.0359}]}, {"smiles": "O=C1O/C(=C/Br)CC1CC1CCCCC1", "note": "(stereo not given)", "values": [{"measurement": "K obs", "setting": "[1]", "result": 0.0438}]}, {"smiles": "O=C1O/C(=C/Br)CC1CCc1ccccc1", "note": "(stereo not given)", "values": [{"measurement": "K obs", "setting": "[1]", "result": 0.0632}]}, {"smiles": "O=C1O/C(=C/Br)CC1CCCCc1ccccc1", "note": "(stereo not given)", "values": [{"measurement": "K obs", "setting": "[1]", "result": 0.0366}]}, {"smiles": "O=C1O/C(=C/Br)CC1c1ccccc1", "note": "(stereo not given)", "values": [{"measurement": "K obs", "setting": "[1]", "result": 0.15}, {"measurement": "Kina", "setting": "[4]", "result": 0.097, "unit": "min⁻¹"}, {"measurement": "Ki", "setting": "[5]", "result": 124, "unit": "µM"}]}, {"smiles": "O=C1O/C(=C/I)CC1C/C=C/c1ccccc1", "note": "(stereo not given)", "values": [{"measurement": "K obs", "setting": "[1]", "result": 0.0421}]}, {"smiles": "C/C(Br)=C1/CC(C/C=C/c2ccccc2)C(=O)O1", "note": "(stereo not given)", "values": [{"measurement": "K obs", "setting": "[1]", "result": 0.0322}]}, {"smiles": "O=C1O/C(=C/Br)CC1Cc1ccc2ccccc2c1", "note": "(stereo not given)", "values": [{"measurement": "K obs", "setting": "[1]", "result": 0.0499}]}, {"smiles": "CCCCCCC1C/C(=C\\Br)OC1=O", "note": "(stereo not given)", "values": [{"measurement": "K obs", "setting": "[1]", "result": 0.0847}]}, {"smiles": "O=C1O/C(=C/Br)CC1C/C=C/c1ccc(C(F)(F)F)cc1", "note": "(stereo not given)", "values": [{"measurement": "K obs", "setting": "[1]", "result": 0.0364}]}, {"smiles": "CCCCCCCCC1C/C(=C\\Br)OC1=O", "note": "(stereo not given)", "values": [{"measurement": "K obs", "setting": "[1]", "result": 0.0382}]}, {"smiles": "CCCCCCCC1C/C(=C\\Br)OC1=O", "note": "(stereo not given)", "values": [{"measurement": "K obs", "setting": "[1]", "result": 0.0608}]}, {"smiles": "O=C1O/C(=C/Br)CC1Cc1ccccc1", "note": "(stereo not given)", "values": [{"measurement": "K obs", "setting": "[1]", "result": 0.101}]}]}
